Data on 27 compounds can be found in ChEMBL document CHEMBL1641492, “Design, synthesis and biological evaluation of novel L-lysine ureido derivatives as aminopeptidase N inhibitors” (Bioorg Med Chem, 2011).

The first experiment has as its target T1, Aminopeptidase N (Sus scrofa, UniProt P15145).
T1 sequence (P15145 whole entry): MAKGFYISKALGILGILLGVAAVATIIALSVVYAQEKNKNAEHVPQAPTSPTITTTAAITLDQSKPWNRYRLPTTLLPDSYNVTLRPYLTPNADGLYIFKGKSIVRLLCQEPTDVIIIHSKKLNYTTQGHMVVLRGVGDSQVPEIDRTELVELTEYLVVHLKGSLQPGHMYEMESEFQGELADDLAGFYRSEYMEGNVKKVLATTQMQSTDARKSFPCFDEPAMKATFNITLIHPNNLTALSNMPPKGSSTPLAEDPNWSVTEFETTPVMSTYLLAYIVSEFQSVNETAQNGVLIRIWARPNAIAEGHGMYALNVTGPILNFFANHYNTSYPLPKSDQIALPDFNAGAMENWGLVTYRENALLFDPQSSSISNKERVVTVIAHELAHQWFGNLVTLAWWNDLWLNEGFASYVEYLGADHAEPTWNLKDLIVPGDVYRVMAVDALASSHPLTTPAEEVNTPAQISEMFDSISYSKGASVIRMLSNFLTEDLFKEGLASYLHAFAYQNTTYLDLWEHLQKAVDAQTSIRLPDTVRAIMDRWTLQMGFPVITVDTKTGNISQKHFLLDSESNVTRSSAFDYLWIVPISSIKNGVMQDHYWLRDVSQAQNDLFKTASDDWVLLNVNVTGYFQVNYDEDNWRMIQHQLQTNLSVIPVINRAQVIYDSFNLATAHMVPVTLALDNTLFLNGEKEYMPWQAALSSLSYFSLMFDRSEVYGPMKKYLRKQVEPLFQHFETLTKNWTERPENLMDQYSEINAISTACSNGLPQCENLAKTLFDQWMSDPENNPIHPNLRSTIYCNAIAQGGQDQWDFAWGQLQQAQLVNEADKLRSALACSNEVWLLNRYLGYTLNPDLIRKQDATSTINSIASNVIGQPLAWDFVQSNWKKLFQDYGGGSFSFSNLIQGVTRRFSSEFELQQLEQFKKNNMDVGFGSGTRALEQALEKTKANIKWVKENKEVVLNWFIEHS
As to the kind of experiment: Inhibition of porcine kidney microsomal APN after 10 mins at room temperature by spectrophotometry.
Conditions: not given
The gist of the method:
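Porcine kidney microsomal aminopeptidase (lyophilized, 15–25 units/mg protein), 6 µg/mL final, preincubated with inhibitor 10 min at room temperature. Substrate L-Leu-p-nitroanilide, 50 mM PBS pH 7.2, 37 °C. Inhibitor solutions in assay buffer adjusted to pH 7.5. IC50 as mean ± SD of three independent assays.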
By IC50 is commonly meant the point on the concentration scale where inhibition reaches its midpoint. A low value points to inhibition by little substance. For `CC[C@@H](C)[C@H](NC(=O)N[C@@H](CCCCNC(=O)OCc1ccccc1)C(=O)NO)C(=O)NO`, the half-inhibitory concentration (IC50) was more than 50 µM.

The compound `O=C(N[C@@H](CCCCNC(=O)OCc1ccccc1)C(=O)NO)N[C@@H](Cc1ccccc1)C(=O)NO` showed an IC50 of 14.5 µM.

For the compound `CSCC[C@H](NC(=O)N[C@@H](CCCCNC(=O)OCc1ccccc1)C(=O)NO)C(=O)NO`, the midpoint of inhibition, the IC50, lay at 14.4 µM.

`COC(=O)[C@H](CCCCNC(=O)OCc1ccccc1)NC(=O)N[C@H](C(=O)OC)C(C)C` displayed a half-maximal inhibitory concentration (IC50) of more than 50 µM.

`COC(=O)[C@H](CCCCNC(=O)OCc1ccccc1)NC(=O)N[C@@H](CC(C)C)C(=O)OC` returned an IC50 of more than 50 µM.

`CC[C@@H](C)[C@H](NC(=O)N[C@@H](CCCCNC(=O)OCc1ccccc1)C(=O)OC)C(=O)OC` came in with an IC50 of more than 50 µM.

`COC(=O)[C@H](CCCCNC(=O)OCc1ccccc1)NC(=O)N[C@@H](Cc1ccccc1)C(=O)OC` had an IC50 of more than 50 µM.

With `COC(=O)[C@H](CCCCNC(=O)OCc1ccccc1)NC(=O)N[C@@H](CCSC)C(=O)OC`, the 50% inhibitory concentration (IC50) is more than 50 µM.

`O=C(O)CNC(=O)N[C@@H](CCCCNC(=O)OCc1ccccc1)C(=O)O` came in with an IC50 of more than 50 µM.

In the case of `C[C@H](NC(=O)N[C@@H](CCCCNC(=O)OCc1ccccc1)C(=O)O)C(=O)O`, the 50% inhibitory concentration (IC50) was more than 50 µM.

`CC(C)[C@H](NC(=O)N[C@@H](CCCCNC(=O)OCc1ccccc1)C(=O)O)C(=O)O` yielded an IC50 of more than 50 µM.

As for `CC(C)C[C@H](NC(=O)N[C@@H](CCCCNC(=O)OCc1ccccc1)C(=O)O)C(=O)O`, the IC50 is more than 50 µM.

Consider `CC[C@@H](C)[C@H](NC(=O)N[C@@H](CCCCNC(=O)OCc1ccccc1)C(=O)O)C(=O)O`, for which the 50% inhibitory concentration (IC50) was more than 50 µM.

In turn, `O=C(N[C@@H](CCCCNC(=O)OCc1ccccc1)C(=O)O)N[C@@H](Cc1ccccc1)C(=O)O` gave an IC50 of more than 50 µM.

Compound `CSCC[C@H](NC(=O)N[C@@H](CCCCNC(=O)OCc1ccccc1)C(=O)O)C(=O)O` showed a 50% inhibitory concentration (IC50) of more than 50 µM.

With `O=C(CNC(=O)N[C@@H](CCCCNC(=O)OCc1ccccc1)C(=O)NO)NO`, the half-maximal inhibitory concentration (IC50) was found to be 20.4 µM.

Compound `C[C@H](NC(=O)N[C@@H](CCCCNC(=O)OCc1ccccc1)C(=O)NO)C(=O)NO` displayed an IC50 of 19.9 µM.

Consider `CC(C)C[C@H](NC(=O)N[C@@H](CCCCNC(=O)OCc1ccccc1)C(=O)NO)C(=O)NO`, for which the midpoint of inhibition, the IC50, lay at 4.51 µM.

Compound `COC(=O)[C@H](CCCCNC(=O)OCc1ccccc1)NC(=O)NCc1ccccc1` came in with an IC50 of more than 50 µM.

The compound `COC(=O)[C@H](CCCCNC(=O)OCc1ccccc1)NC(=O)NCCc1ccccc1` displayed a 50% inhibitory concentration (IC50) of more than 50 µM.

On to `COC(=O)[C@H](CCCCNC(=O)OCc1ccccc1)NC(=O)NC(C)(C)C`, for which the IC50 is more than 50 µM.

`O=C(NCc1ccccc1)N[C@@H](CCCCNC(=O)OCc1ccccc1)C(=O)NO` had an IC50 of 16.4 µM.

Compound `O=C(NCCc1ccccc1)N[C@@H](CCCCNC(=O)OCc1ccccc1)C(=O)NO` gave an IC50 of more than 50 µM.

Take `CC(C)(C)NC(=O)N[C@@H](CCCCNC(=O)OCc1ccccc1)C(=O)NO`: the IC50 is more than 50 µM.

`COC(=O)CNC(=O)N[C@@H](CCCCNC(=O)OCc1ccccc1)C(=O)OC` showed an IC50 of more than 50 µM.

In turn, `COC(=O)[C@H](C)NC(=O)N[C@@H](CCCCNC(=O)OCc1ccccc1)C(=O)OC` showed a 50% inhibitory concentration (IC50) of more than 50 µM.

Tested on in the next experiment: not listed separately
Description: Antiproliferative activity against human ES2 cells after 48 hrs by MTT assay. It counts as functional, cell-based. The conditions noted are these: ES-2, 48 h. The gist of the method:
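ES-2 human cells seeded at 5000 per well, adhered 10 h, then exposed to 2500, 500, 100, 20 and 4 µg/mL compound for 48 h. MTT 0.5% solution added, 4 h further incubation, formazan dissolved in DMSO, absorbance at 570 nm. Three independent experiments, mean with SE.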
The compound `O=C(N[C@@H](CCCCNC(=O)OCc1ccccc1)C(=O)NO)N[C@@H](Cc1ccccc1)C(=O)NO` yielded an IC50 of 395 µM.

Regarding `CSCC[C@H](NC(=O)N[C@@H](CCCCNC(=O)OCc1ccccc1)C(=O)NO)C(=O)NO`, the IC50 came out at 356 µM.

With `C[C@H](NC(=O)N[C@@H](CCCCNC(=O)OCc1ccccc1)C(=O)NO)C(=O)NO`, 415 µM corresponded to half-maximal inhibition (IC50).

Consider `CC(C)C[C@H](NC(=O)N[C@@H](CCCCNC(=O)OCc1ccccc1)C(=O)NO)C(=O)NO`, for which half-maximal inhibition (IC50) was put at 291 µM.

Take `CC(C)C[C@H](NC(=O)[C@@H](O)[C@H](N)Cc1ccccc1)C(=O)O` [UBENIMEX]: the midpoint of inhibition, the IC50, lay at 332 µM.
